Consider six molecules from ChEMBL document CHEMBL2029238, “Contribution of phosphates and adenine to the potency of adenophostins at the IP₃ receptor: synthesis of all possible bisphosphates of adenophostin A” (J Med Chem, 2012).

Holding throughout (format): functional, cell-based
Assay [1] concerns the target Inositol 1,4,5-trisphosphate-gated calcium channel ITPR1 (Rattus norvegicus, UniProt P29994). Briefly: Agonist activity at rat IP3R1 expressed in chicken DT40 cells assessed as induction of Ca2+ release. In short, it runs like this:
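DT40 cells stably expressing only rat IP3R1 loaded with Mag-fluo-4AM (20 μM, 1 h, 20 °C). Permeabilized with saponin (10 μg/mL, 4 min, 37 °C), then washed in Mg2+-free cytosol-like medium (~200 nM free Ca2+, pH 7.0). ER Ca2+ loaded with 1.5 mM Mg-ATP for 150 s before ligand addition.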

Assay [2] addresses Inositol 1,4,5-trisphosphate-gated calcium channel ITPR1 (Rattus norvegicus) (UniProt P29994). Briefly: Agonist activity at rat IP3R1 expressed in chicken DT40 cells assessed as Ca2+ release relative to control. In a few lines: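 DT40 cells stably expressing only rat IP3R1 loaded with Mag-fluo-4AM (20 μM, 1 h, 20 °C). Permeabilized with saponin (10 μg/mL, 4 min, 37 °C), then washed in Mg2+-free cytosol-like medium (~200 nM free Ca2+, pH 7.0). ER Ca2+ loaded with 1.5 mM Mg-ATP for 150 s before ligand addition. Release measured by luminal fluorescence (ex 485/em 520 nm) as a fraction of the 1 μM ionomycin-releasable content.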

Assay [3] has the same target. Briefly: Agonist activity at rat IP3R1 expressed in chicken DT40 cells assessed as Ca2+ release at 50 uM relative to control.

Sequence of Inositol 1,4,5-trisphosphate-gated calcium channel ITPR1 (Rattus norvegicus) (P29994 whole entry, looked up): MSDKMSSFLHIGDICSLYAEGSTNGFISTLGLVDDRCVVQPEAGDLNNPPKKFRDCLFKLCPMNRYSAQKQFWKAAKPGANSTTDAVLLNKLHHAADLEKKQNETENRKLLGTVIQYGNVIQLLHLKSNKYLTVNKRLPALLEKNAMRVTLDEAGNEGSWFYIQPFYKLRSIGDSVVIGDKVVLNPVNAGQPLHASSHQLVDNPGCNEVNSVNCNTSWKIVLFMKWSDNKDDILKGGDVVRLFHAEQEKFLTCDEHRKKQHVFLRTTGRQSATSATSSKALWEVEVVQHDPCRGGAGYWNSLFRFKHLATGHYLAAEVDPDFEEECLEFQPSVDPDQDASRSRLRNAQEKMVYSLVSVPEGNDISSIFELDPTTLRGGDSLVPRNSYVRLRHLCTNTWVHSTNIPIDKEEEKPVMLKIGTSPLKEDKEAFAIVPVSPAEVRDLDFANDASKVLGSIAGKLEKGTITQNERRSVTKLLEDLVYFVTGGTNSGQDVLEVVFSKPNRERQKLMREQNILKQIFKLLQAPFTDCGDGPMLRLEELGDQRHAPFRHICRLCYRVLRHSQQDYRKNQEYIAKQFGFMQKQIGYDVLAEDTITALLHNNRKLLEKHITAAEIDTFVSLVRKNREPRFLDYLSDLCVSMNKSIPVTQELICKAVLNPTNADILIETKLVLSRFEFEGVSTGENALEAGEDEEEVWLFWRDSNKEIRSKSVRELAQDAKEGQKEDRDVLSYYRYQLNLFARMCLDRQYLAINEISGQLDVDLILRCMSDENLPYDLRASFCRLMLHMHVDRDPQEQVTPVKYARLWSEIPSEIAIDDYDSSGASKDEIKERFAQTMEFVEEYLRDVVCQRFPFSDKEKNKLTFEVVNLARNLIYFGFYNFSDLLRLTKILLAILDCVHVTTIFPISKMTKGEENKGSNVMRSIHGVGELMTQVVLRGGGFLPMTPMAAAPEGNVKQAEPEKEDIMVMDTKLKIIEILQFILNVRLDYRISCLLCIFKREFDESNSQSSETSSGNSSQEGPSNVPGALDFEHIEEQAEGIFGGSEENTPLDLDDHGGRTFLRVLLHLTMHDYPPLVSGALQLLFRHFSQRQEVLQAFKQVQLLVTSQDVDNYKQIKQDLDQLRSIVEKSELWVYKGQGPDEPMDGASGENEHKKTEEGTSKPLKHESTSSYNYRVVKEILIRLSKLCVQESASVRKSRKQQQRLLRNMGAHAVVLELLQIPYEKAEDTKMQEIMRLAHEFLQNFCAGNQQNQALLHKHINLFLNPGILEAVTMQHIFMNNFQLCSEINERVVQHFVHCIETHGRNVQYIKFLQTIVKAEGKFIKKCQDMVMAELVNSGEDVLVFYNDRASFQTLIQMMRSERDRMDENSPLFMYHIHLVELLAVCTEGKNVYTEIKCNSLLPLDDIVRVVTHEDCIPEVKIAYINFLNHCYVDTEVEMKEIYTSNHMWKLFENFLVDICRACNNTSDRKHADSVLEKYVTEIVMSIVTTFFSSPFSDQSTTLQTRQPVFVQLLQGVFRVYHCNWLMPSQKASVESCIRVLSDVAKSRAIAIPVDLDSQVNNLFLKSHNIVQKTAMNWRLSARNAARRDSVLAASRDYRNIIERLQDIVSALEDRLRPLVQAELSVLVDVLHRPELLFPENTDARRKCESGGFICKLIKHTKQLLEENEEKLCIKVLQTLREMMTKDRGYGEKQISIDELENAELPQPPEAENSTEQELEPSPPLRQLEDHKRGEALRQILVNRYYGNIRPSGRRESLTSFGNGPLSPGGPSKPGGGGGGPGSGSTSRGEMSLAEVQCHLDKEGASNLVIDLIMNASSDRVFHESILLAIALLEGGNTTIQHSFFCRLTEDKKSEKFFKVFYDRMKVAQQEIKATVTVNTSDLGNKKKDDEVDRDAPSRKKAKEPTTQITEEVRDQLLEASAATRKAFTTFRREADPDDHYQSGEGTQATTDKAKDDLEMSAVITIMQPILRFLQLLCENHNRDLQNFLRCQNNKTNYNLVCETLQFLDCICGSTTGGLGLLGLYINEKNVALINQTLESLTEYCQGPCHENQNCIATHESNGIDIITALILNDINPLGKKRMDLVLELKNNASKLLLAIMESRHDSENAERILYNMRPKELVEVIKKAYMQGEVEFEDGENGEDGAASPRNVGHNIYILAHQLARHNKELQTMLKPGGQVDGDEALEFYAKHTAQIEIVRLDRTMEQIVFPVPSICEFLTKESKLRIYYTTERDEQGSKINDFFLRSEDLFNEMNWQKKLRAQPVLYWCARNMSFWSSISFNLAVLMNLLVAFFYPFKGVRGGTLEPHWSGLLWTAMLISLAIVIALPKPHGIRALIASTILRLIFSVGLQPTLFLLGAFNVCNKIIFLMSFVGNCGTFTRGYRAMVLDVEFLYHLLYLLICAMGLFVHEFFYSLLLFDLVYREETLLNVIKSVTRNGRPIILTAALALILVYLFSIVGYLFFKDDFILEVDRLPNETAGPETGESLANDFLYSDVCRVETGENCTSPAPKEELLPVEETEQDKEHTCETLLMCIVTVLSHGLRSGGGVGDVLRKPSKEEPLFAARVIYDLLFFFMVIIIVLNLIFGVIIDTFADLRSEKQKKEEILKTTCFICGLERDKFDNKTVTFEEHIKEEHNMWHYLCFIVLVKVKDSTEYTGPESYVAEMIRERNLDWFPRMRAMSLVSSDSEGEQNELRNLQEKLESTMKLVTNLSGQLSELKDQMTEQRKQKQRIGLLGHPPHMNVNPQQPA

By EC50 is commonly meant the concentration at which the effect is half-maximal. For the molecule `Nc1ncnc2c1ncn2[C@@H]1O[C@H](CO)[C@@H](O[C@H]2O[C@H](CO)[C@@H](OP(=O)(O)O)[C@H](OP(=O)(O)O)[C@H]2O)[C@H]1O`, the EC50 in assay [1] is 0.107 µM. Moreover, in assay [2], the Activity was 67%.
On the same counts, the results for `O=P(O)(O)O[C@H]1[C@H](OP(=O)(O)O)[C@@H](O)C(O)O[C@@H]1CO` (stereo not given in full) are 25.2 µM and 72%.
For the molecule `Nc1ncnc2c1ncn2[C@@H]1O[C@H](CO)[C@@H](O[C@H]2O[C@H](CO)[C@@H](OP(=O)(O)O)[C@H](OP(=O)(O)O)[C@H]2O)[C@H]1OP(=O)(O)O` [ADENOPHOSTIN A], in assay [1], the half-maximal effective concentration (EC50) was determined as 0.0028 µM.
Turning to `Nc1ncnc2c1ncn2[C@@H]1O[C@H](CO)[C@@H](O[C@H]2O[C@H](CO)[C@@H](O)[C@H](OP(=O)(O)O)[C@H]2O)[C@H]1OP(=O)(O)O`, the Activity in assay [3] was 8%.
Regarding `O=P(O)(O)O[C@@H]1[C@@H](O)[C@H](O)[C@H](O)[C@H](O)[C@H]1OP(=O)(O)O`, the EC50 in assay [1] came out at 8.63 µM. Further, the Activity in assay [2] came to 73%.
For the molecule `Nc1ncnc2c1ncn2[C@@H]1O[C@H](CO)[C@@H](O[C@H]2O[C@H](CO)[C@@H](OP(=O)(O)O)[C@H](O)[C@H]2O)[C@H]1OP(=O)(O)O`, the 50% effective concentration (EC50) in assay [1] worked out at 53 µM. Besides, in assay [3], the Activity is 53%.
